We go through 1 molecule from ChEMBL document CHEMBL4049421, “Design, Synthesis, and Pharmacological Characterization of N-(4-(2 (6,7-Dimethoxy-3,4-dihydroisoquinolin-2(1H)yl)ethyl)phenyl)quinazolin-4-amine Derivatives: Novel Inhibitors Reversing P-Glycoprotein-Mediated Multidrug Resistance” (J Med Chem, 2017).

By IC50 is commonly meant the concentration needed to halve the response being measured. Broadly, the EC50 is the concentration at which the effect is half-maximal. In general, Cmax refers to the highest concentration seen after dosing. By CL/F is commonly meant clearance divided by bioavailability, as obtained after extravascular dosing. As a reminder, the bioavailability is dose-corrected exposure relative to a reference, in per cent. The low end stands for poor availability, the high end for good availability.

Calls of active or inactive are those of the source. No cut-off for these calls is given here.

Series [1] in a line: Cytotoxicity against human K562 cells assessed as cell viability at 1.0 uM after 48 hrs by MTT assay (reference value: >99%). In kind it is cell-based. Conditions: read-out: Activity. (Tetrazolium dyes change colour on reduction, which living cells bring about.)
Series [2] is filed under the species Homo sapiens. Description: Inhibition of P-gp in human K562/A02 cells assessed as potentiation of doxorubicin-induced cytotoxicity by measuring fold reduction in doxorubicin IC50 at 1.0 uM after 48 hrs by MTT assay relative to doxorubicin alone. In kind it is cell-based. In a few lines: (§1)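 K562/A02 cells (1×10^4 cells per well) were exposed to a DOX concentration series, alone or with modulator at 1.0 μM, for 48 h. Viability was read by MTT at 490 nm. Reversal fold = DOX IC50 without inhibitor / DOX IC50 with inhibitor, mean ± SD of three tests.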

For another series, the system named is K562. Description: Cytotoxicity against human K562 cells assessed as suppression of cell viability after 48 hrs by MTT assay. In kind it is cell-based. Particulars: K562, 48 h. In a few lines: (§2)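 MTT assay on HUVEC, K562 or K562/A02 cells seeded at 1×10^4 cells per well, using serial compound concentrations. Formazan was dissolved in DMSO and read at 490 nm. IC50 was obtained from log dose–response curves, mean ± SD of three independent tests.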

The next series has as its system K562/A02. Description: Cytotoxicity against human K562/A02 cells assessed as suppression of cell viability after 48 hrs by MTT assay. In kind it is cell-based. Particulars: K562/A02, 48 h. In a few lines: as §2
Series [3] can be described thus: Inhibition of P-gp in human K562/A02 cells assessed as potentiation of doxorubicin-induced cytotoxicity by measuring fold reduction in doxorubicin IC50 after 48 hrs by MTT assay relative to doxorubicin alone. It is filed as cell-based. Particulars: K562/A02, 48 h. In a few lines: as §1
Series [4] in a line: Selective index, ratio of IC50 for human K562 cells to EC50 for inhibition of P-gp in human K562/A02 cells assessed as potentiation of doxorubicin-induced cytotoxicity. In a few lines:
(§3)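 Reversal EC50 is the modulator concentration that halves the DOX IC50 in K562/A02 cells, from % DOX IC50 plotted against log modulator concentration. The index divides the MTT IC50 in K562, K562/A02 or HUVEC cells by this EC50.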

A short description of series [5]: Selective index, ratio of IC50 for human K562/A02 cells to EC50 for inhibition of P-gp in human K562/A02 cells assessed as potentiation of doxorubicin-induced cytotoxicity. An outline of the steps: as §3
Series [6] in a line: Selectivity index, ratio of IC50 for HUVEC to EC50 for inhibition of P-gp in human K562/A02 cells assessed as potentiation of doxorubicin-induced cytotoxicity. In a few lines: as §3
Series [7] is filed under the species Homo sapiens. Description: Inhibition of P-gp in human K562/A02 cells assessed as potentiation of paclitaxel-induced cytotoxicity at 1.0 uM after 48 hrs by MTT assay. In kind it is cell-based. In a few lines:
(§4)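 K562/A02 cells were exposed for 48 h to DNR, PTX, VLB or CTX at 0, 0.313–20 μM, with or without modulator at 1.0 μM. Viability was measured by MTT at 490 nm, mean ± SD of three independent tests.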

Series [8] is filed under the species Homo sapiens. Description: Inhibition of P-gp in human K562/A02 cells assessed as potentiation of vinblastine-induced cytotoxicity at 1.0 uM after 48 hrs by MTT assay. In kind it is cell-based. In a few lines: as §4
The species named for series [9] is Homo sapiens. Put plainly: Inhibition of P-gp in human K562/A02 cells assessed as accumulation of doxorubicin at 0.1 uM to 5.0 uM after 150 mins by fluorescence spectrophotometric analysis. In kind it is cell-based. In a few lines:
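K562/A02 cells (4×10^5) were incubated 150 min at 37 °C with 20.0 μM DOX plus modulator at various concentrations, with 0.1% DMSO as negative control. Cells were washed with cold PBS and lysed in HCl/Triton X-100/isopropanol. DOX fluorescence was read at ex 460 / em 587 nm. Mean ± SD, n = 3.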

Series [10] is described as follows: Inhibition of CYP3A4 in rat liver microsomes assessed as decrease in 6beta-OH testosterone levels at 40 uM using testosterone as substrate by HPLC analysis. In kind it is ADME. In a few lines: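 Rat liver microsomes, prepared by differential centrifugation, were incubated with testosterone in the absence or presence of compound at 2.5, 5.0, 10.0, 20.0 and 40.0 μM. The 6β-OH testosterone product was quantified by C18 reverse-phase gradient HPLC at 254 nm. Ketoconazole served as positive control. n = 3.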

Series [11] can be described thus: Elimination half life in Sprague-Dawley rat plasma at 10 mg/kg, po by LC-MS/MS analysis. It is filed as ADME, organism-based. Particulars: read-out: beta t1/2 (converted). In a few lines: (§5)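 Male Sprague-Dawley rats, n = 3 per group, given drug in Tween-80/ethanol/saline (5:10:85, v/v) at 10 mg/kg p.o. or 5 mg/kg i.v. Retro-orbital blood was taken at 5 min to 24 h, and plasma separated at 900g. Samples were spiked with internal standard, methanol-precipitated and quantified by LC-MS/MS. F = (AUCpo/AUCiv)×(dose iv/dose po)×100%.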

Series [12] is described as follows: Elimination half life in Sprague-Dawley rat plasma at 5 mg/kg, iv by LC-MS/MS analysis. It is filed as ADME, organism-based. Particulars: read-out: beta t1/2 (converted). An outline of the steps:
as §5

A short description of series [13]: Cmax in Sprague-Dawley rat at 10 mg/kg, po measured after 24 hrs by LC-MS/MS analysis. More on the design: dose 10 mg/kg, route oral. In kind it is ADME, organism-based. Conditions: in vivo. An outline of the steps:
as §5

The nature of series [14]: Cmax in Sprague-Dawley rat at 5 mg/kg, iv measured after 24 hrs by LC-MS/MS analysis. In kind it is ADME, organism-based. More on the design: dose 5 mg/kg, route intravenous. Particulars: in vivo. An outline of the steps: as §5
The nature of series [15]: Plasma clearance in Sprague-Dawley rat at 10 mg/kg, po measured after 24 hrs by LC-MS/MS analysis. It is filed as ADME, organism-based. An outline of the steps:
as §5

Series [16] is described as follows: Bioavailability in Sprague-Dawley rat plasma at 5 mg/kg, iv measured after 24 hrs by LC-MS/MS analysis. It is filed as ADME, organism-based. In a few lines: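 Bioavailability was calculated as (AUCpo/AUCiv)×(dose iv/dose po)×100% from male SD rats (n = 3) dosed 5 mg/kg i.v. or 10 mg/kg p.o. in Tween-80/ethanol/saline (5:10:85). Plasma sampled 5 min–24 h was analysed by LC-MS/MS.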

For series [17], the system named is Rattus norvegicus. Put plainly: Effect on plasma concentration of doxorubicin in Sprague-Dawley rat at 5 mg/kg, iv co-administered with doxorubicin measured after 8 hrs by LC-MS/MS analysis. It is filed as ADME, organism-based. Particulars: in vivo. In a few lines: (§6)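 Male SD rats received DOX 10 mg/kg i.v. alone or with modulator 5 mg/kg i.v. Orbital blood was taken at 5 min to 8 h. Plasma DOX was measured by LC-MS/MS with DNR (0.5 μg/mL) as internal standard. Mean ± SD, n = 3.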

For series [18], the species on record is Homo sapiens. Put plainly: Inhibition of P-gp in human K562/A02 cells assessed as potentiation of doxorubicin-induced cytotoxicity at 1.0 uM preincubated for 24 hrs followed by doxorubicin addition measured after 48 hrs by MTT assay. In kind it is cell-based. In a few lines:
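K562/A02 cells (1×10^4 cells per well) were preincubated 24 h with modulator (1.0 μM or 5.0 μM) or PBS. Cells were washed 0 or 3 times with medium and held for 0, 6, 12 or 24 h. A DOX concentration series was then added for 48 h, and viability was read by MTT. Triplicate determinations.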

Series [19] has as its system Rattus norvegicus. Put plainly: Effect on MRT of doxorubicin in Sprague-Dawley rat at 5 mg/kg, iv co-administered with doxorubicin measured after 8 hrs by LC-MS/MS analysis. Conditions: in vivo. In kind it is ADME, organism-based. An outline of the steps: as §6
In series [20] the test system is Rattus norvegicus. Description: Effect on half life of doxorubicin in Sprague-Dawley rat at 5 mg/kg, iv co-administered with doxorubicin measured after 8 hrs by LC-MS/MS analysis. In kind it is ADME, organism-based. Conditions: in vivo. An outline of the steps:
as §6

`COc1cc2c(cc1OC)CN(CCc1ccc(Nc3nc(-c4ccncc4)nc4ccccc34)cc1)CC2`: the viability at 48 h, 1 µM in [1] worked out at 96.5%. The fold change (FC) in the series filed under Homo sapiens [2] was 30.9. The IC50 with K562 stood at 4 µM; in the series with K562/A02, 12.8 µM. The EC50 in series [3] came to 0.0579 µM. For the same molecule, the “Ratio IC50/EC50” value in [4] amounted to 75.6; in series [5], 241.6; in series [6] it was 1270. In addition, the inhibition entry in the series listed under Homo sapiens [7], in the series filed under Homo sapiens [8], in the series filed under Homo sapiens [9] and in the series listed under Homo sapiens [18] was “Active” each time. Moreover, the “inhibition (INH)” value in series [10] is “Not Active”. Besides, the half-life is 6.2 h in series [11] and 5.9 h in [12]. Besides, the Cmax in [13] is 761 ng/mL; in series [14], 570 ng/mL. Besides, the CL/F in series [15] turned out to be 49.9 mL/min/kg. Also, in series [16], the bioavailability was determined as 95.3%. In addition, the Activity entry in the series with Rattus norvegicus [17], in the series on Rattus norvegicus [19] and in the series with Rattus norvegicus [20] was “Non-Toxic” each time.
